This is an account of results in ChEMBL document CHEMBL3286120, “Design and synthesis of novel soluble 2,5-diketopiperazine derivatives as potential anticancer agents” (Eur J Med Chem, 2014).

pIC50: −log10 of the molar value.

In general, pIC50 refers to the negative decadic logarithm of the IC50, by convention in mol/L.

Experiment [1] is described as follows: Cytotoxicity against human BGC823 cells assessed as reduction in cell viability after 72 hrs by CCK8 assay. The format is functional, cell-based, BGC-823. The following applies: for IC50: bgc-823; for pIC50: Homo sapiens, BGC-823, 72 h, read-out: IC50. The gist of the method: (§1)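 Cells kept in RPMI or DMEM with 10% FBS and 1% penicillin/streptomycin at 37 °C in 5% CO2. Seeded at 400-800 cells/well in 384-well plates and exposed to varying compound concentrations, with solution-only control, for 72 h. CCK8 reagent added, then absorbance read at 450 nm. Plinabulin and TSA were positive controls. Mean SD of three experiments.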
On the technique in general: Tetrazolium assays rely on reduction of a dye to a coloured formazan, in cell work by metabolically active cells.

Another experiment relates to MCF7. Description: Cytotoxicity against human MCF7 cells assessed as reduction in cell viability after 72 hrs by CCK8 assay. The conditions noted are these: for IC50: mcf7; for pIC50: Homo sapiens, MCF7, 72 h, read-out: IC50. The format is functional, cell-based. In outline: as §1
In another experiment the test system is U-937. Description: Cytotoxicity against human U937 cells assessed as reduction in cell viability after 72 hrs by CCK8 assay. The format is functional, cell-based. The conditions noted are these: for IC50: u-937; for pIC50: Homo sapiens, U-937, 72 h, read-out: IC50. The gist of the method: as §1
The next experiment relates to K562. Description: Cytotoxicity against human K562 cells assessed as reduction in cell viability after 72 hrs by CCK8 assay. Type of experiment: functional, cell-based. The conditions noted are these: for IC50: k562; for pIC50: Homo sapiens, K562, 72 h, read-out: IC50. In outline: as §1
In a further experiment the test system is HeLa. Description: Cytotoxicity against human HeLa cells assessed as reduction in cell viability after 72 hrs by CCK8 assay. The conditions noted are these: for IC50: hela; for pIC50: Homo sapiens, HeLa, 72 h, read-out: IC50. The format is functional, cell-based. In outline: as §1
For another experiment, the system named is A549. Put plainly: Cytotoxicity against human A549 cells assessed as reduction in cell viability after 72 hrs by CCK8 assay. Type of experiment: functional, cell-based. The following applies: for IC50: a549; for pIC50: Homo sapiens, A549, 72 h, read-out: IC50. The gist of the method: as §1
The subject of another experiment is NCI-H1975. Put plainly: Cytotoxicity against human NCI-H1975 cells assessed as reduction in cell viability after 72 hrs by CCK8 assay. The format is functional, cell-based. The conditions noted are these: for IC50: nci-h1975; for pIC50: Homo sapiens, NCI-H1975, 72 h, read-out: IC50. The gist of the method: as §1
Experiment [2] is described as follows: Cytotoxicity against human HuH7 cells assessed as reduction in cell viability after 72 hrs by CCK8 assay. Type of experiment: functional, cell-based, Huh-7. The following applies: for IC50: huh-7; for pIC50: Homo sapiens, Huh-7, 72 h, read-out: IC50. The gist of the method:
as §1

The test system of a further experiment is HL-60. Description: Cytotoxicity against human HL60 cells assessed as reduction in cell viability after 72 hrs by CCK8 assay. Type of experiment: functional, cell-based. The following applies: for IC50: hl-60; for pIC50: Homo sapiens, HL-60, 72 h, read-out: IC50. The gist of the method: as §1
In another experiment the test system is MOLT-4. Description: Cytotoxicity against human MOLT4 cells assessed as reduction in cell viability after 72 hrs by CCK8 assay. Type of experiment: functional, cell-based. The conditions noted are these: Homo sapiens, MOLT-4, 72 h; read-out: IC50. In outline:
as §1

Take `COc1ccccc1/C=c1/[nH]c(=O)/c(=C\c2ccccc2OC)[nH]c1=O`: the IC50 entry (in experiment [1]; with MCF7; in the experiment with U-937; in the experiment on K562; with HeLa; in the experiment on A549) was “Not Active” throughout. Further, the IC50 entry (in the experiment with NCI-H1975; in experiment [2]; in the experiment on HL-60) was “Not Active” each time.

`C=CCn1c(=O)/c(=C\c2cccc(Cl)c2)[nH]c(=O)/c1=C\c1ccccc1OC`: the negative logarithm of the IC50 (pIC50) in the experiment with MOLT-4 is 5.31; in [1], 5.34; in the experiment on MCF7, 5.28; with U-937, 5.92; with K562, 5.57; in the experiment on HeLa, 5.26. Moreover, the pIC50 in the experiment with A549 was 5.28; with NCI-H1975, 5.29; in [2] it was 5.05; in the experiment on HL-60, 5.35.

For the compound `C=CCn1c(=O)/c(=C\c2cccc(F)c2)[nH]c(=O)/c1=C\c1ccccc1OC`, the pIC50 in the experiment on MOLT-4 is 5.19; in experiment [1], 5.25; in the experiment on MCF7, 4.86; in the experiment with U-937, 5.60; with K562, 5.39; in the experiment with HeLa, 5.04. The negative-log IC50 (pIC50) with A549 was 4.71; in the experiment with NCI-H1975 it was 4.59; in experiment [2], 4.57; in the experiment with HL-60, 5.05.

As to `C=CCn1c(=O)/c(=C\c2cccc(C)c2)[nH]c(=O)/c1=C\c1ccccc1OC`, the pIC50 in the experiment with MOLT-4 was 4.80; in experiment [1], 4.69; with MCF7, 4.68; with U-937, 5.29; with K562 it was 5.06; with HeLa, 4.71. Also, the pIC50 with A549 is 4.64; in the experiment on NCI-H1975, 4.48; in [2], 4.67; in the experiment with HL-60, 4.78.

With `COc1ccccc1/C=c1/[nH]c(=O)/c(=C\c2ccccc2OC)n(C)c1=O`, the IC50 result (in experiment [1]; with HeLa; in experiment [2]) was “Not Active” in each case. Moreover, the pIC50 was 5.05 in the experiment with MCF7; 5.82 in the experiment with U-937; 5.66 in the experiment with K562; 5.15 in the experiment with A549; 4.77 in the experiment with NCI-H1975; 4.79 in the experiment on HL-60.

As for `COc1ccccc1/C=c1\c(=O)[nH]/c(=C/c2ccccc2Cl)c(=O)n1C`, the pIC50 in experiment [1] was 6.52; in the experiment on MCF7, 6.70; with U-937 it was 7.00; with K562, 6.96; in the experiment with HeLa, 6.52; in the experiment on A549, 6.52. The pIC50 was 6.70 in the experiment with NCI-H1975, 6.52 in [2] and 6.70 in the experiment on HL-60.

As for `COc1ccccc1/C=c1\c(=O)[nH]/c(=C/c2cccc(Cl)c2Cl)c(=O)n1C`, the pIC50 in [1] was 6.52; in the experiment with MCF7, 6.70; in the experiment on U-937 it was 7.00; in the experiment on K562, 6.96; in the experiment on HeLa, 6.70; in the experiment with A549, 6.70. The pIC50 was 6.52 with NCI-H1975, 6.52 in experiment [2] and 6.70 in the experiment on HL-60.

For `COc1ccccc1/C=c1/[nH]c(=O)/c(=C\c2cccc(Cl)c2Cl)[nH]c1=O`, the IC50 entry (in experiment [1]; with MCF7; in the experiment on U-937; in the experiment on K562; in the experiment on HeLa; with A549) was “Not Active” in each case. Also, the IC50 entry (in the experiment on NCI-H1975; in experiment [2]; with HL-60) was “Not Active” in each case.

As to `CC(C)(C)c1[nH]cnc1/C=c1\[nH]c(=O)/c(=C/c2ccccc2)[nH]c1=O` [PLINABULIN], the negative-log IC50 (pIC50) in experiment [1] was 8.05; in the experiment on MCF7, 8.00; in the experiment on U-937, 8.22; with K562 it was 8.10; in the experiment on HeLa, 8.00; in the experiment with A549, 8.00. Moreover, the pIC50 was 7.96 in the experiment on NCI-H1975, 7.51 in experiment [2] and 8.00 with HL-60.
